# Assay results gathered from unrelated publications.
# Lines come from different studies, so protocols differ.
# Target: Platelet-derived growth factor receptor beta (PDGFRB, Homo sapiens, UniProt P09619)
Structure (SMILES),effect on,method,concentration,remaining binding [%]
Cc1cnc(Nc2ccc(C(=O)N3CCC(N4CCCC4)CC3)cc2)nc1-c1cc2ccccc2s1,binding,competition with immobilised ligand,1 µM,0.4
COc1ccc2c(c1)O[C@@H](c1ccc(OC)c(OC)c1)C[C@H]2NC(=O)C1(c2ccc3c(c2)OC(F)(F)O3)CC1,cell-free assay,competition with immobilised ligand,1 µM,100
CN(C)c1nccc(-c2cnc3ncccn23)n1,binding,,1 µM,90
N#CC1(c2ccccn2)CCN(Cc2cc(C(=O)N3CCCC3)c(=O)n3ccccc23)CC1,cell-free assay,competition with immobilised ligand,1 µM,86
Nc1ncc2c(n1)-c1c([nH]c3ccc(C#CC4CC4)cc13)CCCC2,binding,competition with immobilised ligand,1 µM,100
CCOCCn1cc(C(=O)Nc2ccc(-n3nc(-c4cccnc4)cc3C(F)(F)F)cn2)ccc1=O,cell-free assay,competition with immobilised ligand,1 µM,88
COC(=O)Nc1nc2ccc(C(=O)c3ccccc3)cc2[nH]1,cell-free assay,competition with immobilised ligand,10 µM,3.2
C[C@@H]1CN(c2ccc3ncc(-c4ccc5[nH]nc(C6CC6)c5c4)n3n2)C[C@H](C)O1,binding,competition with immobilised ligand,0.5 µM,12
c1cnn2ncc(-c3ccnc(N4CCC45COC5)n3)c2c1,binding,,1 µM,78
O=C(Nc1cnc(Oc2ccc(F)cc2)nc1)N1CCc2ncccc2[C@@H]1c1ccc(F)cc1,cell-free assay,competition with immobilised ligand,1 µM,100
C=CC(=O)N1CCC(C(=O)NCC(=O)N2CCN(c3nc(-c4cnc(N)nc4C(F)F)nc(N4CCOCC4)n3)CC2)CC1,binding,competition with immobilised ligand,1 µM,100
C[C@@H](c1ccc(-n2cnc3c(N)ncnc32)cc1)N1CCc2nn(C)c(Cc3ccccc3)c2C1=O,binding,competition with immobilised ligand,0.1 µM,17
N#Cc1ccccc1CSc1nnc2c(n1)[nH]c1ccccc12,binding,competition with immobilised ligand,10 µM,91
COCCOc1nc(-c2ccc(Cl)nc2)nc2c1CN(C(=O)c1ncn3ccccc13)CC2,cell-free assay,competition with immobilised ligand,0.1 µM,100
O=C(NCCCN1CCOCC1)c1ccc(Nc2nccc(-c3cc4ccccc4s3)n2)cc1,binding,competition with immobilised ligand,1 µM,13
COc1ccnn2ncc(-c3ccnc(N(C)C)n3)c12,binding,,1 µM,100
CC(=O)C1=C(C)N(c2cccc(C(F)(F)F)c2)C(=O)N[C@@H]1c1ccc(C#N)nc1,cell-free assay,competition with immobilised ligand,1 µM,94
C[C@@H]1CCN(c2nccc(-c3cnn4ncccc34)n2)C1,binding,,1 µM,100
CNC(=O)Nc1ccc2c(c1)[C@@]1(CC2)OC(=O)N(CC(=O)N(Cc2ccc(F)cc2)[C@@H](C)C(F)(F)F)C1=O,cell-free assay,competition with immobilised ligand,1 µM,87
O=C(NCCCN1CCOCC1)c1ccc(Nc2ncc(Cl)c(-c3ccc(Cl)s3)n2)cc1,binding,competition with immobilised ligand,1 µM,0.05
CN(CCCC(F)(F)F)c1nccc(-c2cnn3ncccc23)n1,binding,,1 µM,95
c1cncc(-c2cccc(Nc3nccc(NC4CCCCC4)n3)c2)c1,binding,competition with immobilised ligand,10 µM,0
N[C@H]1CCN(c2nccc(-c3cnn4ncccc34)n2)C1,binding,,1 µM,93
COc1cnc(Nc2cccc(S(N)(=O)=O)c2)nc1N1CCN(c2ccccc2)C(=O)C1,binding,competition with immobilised ligand,1 µM,94
O=C(NCC1CCOCC1)c1n[nH]cc1NC(=O)c1c(F)cccc1F,binding,competition with immobilised ligand,1 µM,99
